A selection: hits, their analogues and other compounds. The true share with any hit is near 1.9%.
Neddylation inh – inhibitors of cullin neddylation, primary screen, biochemical, TR-FRET, uHTS, NAE and Ubc12 | NEDD8-conjugating enzyme Ubc12 (Homo sapiens) + NEDD8-activating enzyme E1 regulatory … | AID 651699, 2012 | inhibition, % at 25 µM | hit rate 0.58% among 360,000; in the data active = inhibition above about 36%
SR-BI DiI-HDL act – activators of SR-BI mediated DiI-HDL uptake, primary screen, ldlA[mSR-BI] CHO cells, DiI fluorescence; 3 h; 100 = double the neutral-control signal; activation, % at 12.5 µM; hit rate 0.096% among 320,000;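 active = mean replicate activation of at least 60% and every replicate at or above 60%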;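 note: 0% = median plate neutral-control signal and 100% = twice that signal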
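system = CHO ldlA[mSR-BI] cells, LDL receptor-null, SR-BI overexpressing | medium = Ham's F12 with 0.5% BSA, HEPES 25 mM, pH 7.4 | probe or stimulus = DiI-HDL 10 µg/mL | compound dosing = single-point compound dose | incubation = compound exposure 3 h, 37 °C | technique = DiI fluorescence, bottom read | read-out = cell-associated DiI fluorescence as measure of HDL uptake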
UBC13 polyUb – UBC13 polyubiquitin chain formation inhibitors, primary screen, biochemical, TR-FRET, uHTS | inhibition, % at 20 µM | hit rate 0.47% among 330,000 | AID 485273, 2010; in the data active = inhibition above about 45%, passing the limit was not always enough
SR-BI HDL uptake – inhibitors of SR-BI mediated HDL lipid uptake, primary screen, ldlA[mSR-BI] cells, fluorescence, single point; Scavenger receptor class B member 1 (Mus musculus), Q61009; hit rate 0.96% among 320,000; ldlA[mSR-BI] CHO cells, DiI-HDL uptake fluorescence, 3 h; inhibition, % at 12.5 µM;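 active = mean replicate inhibition of at least 70% and a set share of replicates each scoring 70 or more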;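 note: 0% = median of neutral control wells and 100% = median of positive control wells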
Target sequence (Q61009 whole entry, looked up): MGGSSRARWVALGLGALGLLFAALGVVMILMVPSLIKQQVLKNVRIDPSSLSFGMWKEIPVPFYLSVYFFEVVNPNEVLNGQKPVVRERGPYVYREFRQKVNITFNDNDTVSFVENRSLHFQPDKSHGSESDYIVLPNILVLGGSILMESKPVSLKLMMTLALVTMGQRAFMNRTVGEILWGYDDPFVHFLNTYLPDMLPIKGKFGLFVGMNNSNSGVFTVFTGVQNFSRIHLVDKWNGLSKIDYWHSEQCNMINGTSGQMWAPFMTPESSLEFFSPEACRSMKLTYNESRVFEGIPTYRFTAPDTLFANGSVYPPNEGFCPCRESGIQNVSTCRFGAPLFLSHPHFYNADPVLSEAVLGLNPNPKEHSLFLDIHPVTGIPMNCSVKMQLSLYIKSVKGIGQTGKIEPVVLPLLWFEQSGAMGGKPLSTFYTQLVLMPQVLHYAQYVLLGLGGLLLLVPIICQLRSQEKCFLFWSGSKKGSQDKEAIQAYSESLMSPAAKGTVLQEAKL
An asterisk follows results filed as active; nt = not tested or not shown.

SMILES	Neddylation inh	SR-BI DiI-HDL act	UBC13 polyUb	SR-BI HDL uptake
Oc1c(Cl)cc(Cl)cc1C1=NNC(c2ccc(Cl)cc2)C1 (stereo not given)	38	-84	nt	84*
C=CCC[C@@H](Cc1ccc(F)cc1)C(=O)OC[C@@H](Cc1c[nH]c2ccccc12)NC(=O)[C@@H](CC=C)CC(=O)N[C@@H](CO)Cc1ccccc1	14	74*	-7	-74
Cc1ccc(NC2C(=O)NC(=O)NC2=O)cc1	4	1	nt	-1
C#CCNC(=O)c1ccc2sc([C@@H]3O[C@H](CO)[C@H](O)[C@H](O)[C@H]3O)nc2c1	5	nt	nt	nt
CC(C)(C)c1ccc(C(=O)N2CCN(c3ccc(N4CCOCC4)nn3)CC2)cc1	52*	16	8	-16
Cc1cc(Br)cc(/C=N/NC(=O)c2ccc3c(c2)OCO3)c1O	-6	-146	-11	146*
CC(C)CN1C(=O)CN(S(C)(=O)=O)CC1(C)C(=O)NC(C)C (stereo not given)	0	nt	nt	nt
O=C(NC1CCCCCC1)C1CCN(S(=O)(=O)c2c(Cl)cccc2Cl)CC1	5	-11	10	11
COc1ccc(OC)c(NC(=O)NCCN2CCN(c3ccccc3)CC2)c1	11	-13	0	13
Cc1cccc(C)c1OCC(=O)NC1CC1	-6	19	1	-19
Cc1cc(C)n(-c2cc(N3CCOCC3)nc(-c3ccccc3)n2)n1	-51	-85	7	85*
CCc1ccccc1NC(=O)c1sc2nc(C)cc(C)c2c1N	37	-21	7	21
Nc1c(C(=O)Nc2ccc(Cl)cc2)oc2ccccc12	44*	-27	12	27
CCN(CC)c1cc(C)c2cc(NC(=O)c3cccs3)ccc2n1	25	-32	-9	32
COc1cc(/C=C/C(=O)Nc2cc(C(F)(F)F)ccc2Cl)cc(OC)c1OC	nt	-78	15	78*
CC(C)CNC(=S)N(CCN(C)C)Cc1cc2cc3c(cc2[nH]c1=O)OCO3	36	11	-6	-11
Cc1ccc(NC(=O)CSc2nc3ccccc3c(=O)n2CCCC(=O)NCCCN2CCOCC2)cc1	-2	1	25	-1
Cc1ccc(S(=O)(=O)N2CCN(C(=O)COC(=O)c3cc([N+](=O)[O-])ccc3NCCO)CC2)c(C)c1	-43	-79	2	79*
COc1cccc(/C=N/NC(=O)c2ccc3nc[nH]c3c2)c1O	-5	-38	-2	38
CCOC(=O)C1=C(CP(=O)(c2ccccc2)c2ccccc2)NC(=O)NC1c1ccc(OC)cc1 (stereo not given)	-1	6	-7	-6
O=C(NNC1=C(C(=O)C(F)(F)F)CCC1)c1ccccc1Cl	-6	-14	2	14
CCN(C(=O)COC(=O)c1oc2ccc(OC)cc2c1C)C1CCCCC1	52*	-24	7	24
CCCCn1c(N)c(-c2nc3ccccc3s2)c2c([N+](=O)[O-])nn(C)c(=O)c21	-9	-93	-54	93*
O=C(NCCc1c[nH]c2ccccc12)C(=O)NCC1OCCN1S(=O)(=O)c1ccccc1 (stereo not given)	0	-13	9	13
CCN(C(=O)COC(=O)c1ccc([N+](=O)[O-])o1)c1cccc2ccccc12	-72	9	-11	-9
SMILES	Neddylation inh	SR-BI DiI-HDL act	UBC13 polyUb	SR-BI HDL uptake
CN(C(=O)COC(=O)c1ccccc1Nc1ccccc1)c1c(N)n(Cc2ccccc2)c(=O)[nH]c1=O	4	-72	13	72*
Cc1ccc(S(=O)(=O)N(C)C)cc1NC(=O)C(C)OC(=O)c1cc[n+]([O-])cc1 (stereo not given)	-18	17	13	-17
COc1cc(OC)cc(C(=O)NNC(=O)c2ccc(S(=O)(=O)N(C)c3ccccc3OC)cc2)c1	1	-44	6	44
COc1cc(/C=C(\C#N)C(=O)Nc2ccc(SC(F)F)cc2)cc(OC)c1OC	-1	-86	-7	86*
Cc1ccc(NC(=S)c2nc3ccccc3[nH]2)cc1	-15	-77	-25	77*
O=C(CNC1CCCCC1)Nc1cccc(C(F)(F)F)c1	0	13	0	-13
COC(=O)C1=C(C)N=C2SC(C#N)=C(N)N2C1c1cc(OC)c(OC)c(OC)c1 (stereo not given)	31	-9	12	9
CSc1cccc2sc(NC(=O)C3=COCCO3)nc12	52*	-41	6	41

Screens from PubChem.
